Source: PubChem
A selection: hits, their analogues and other compounds. The true share with any hit is near 3%.
MEKK2 WT-MEK5 = modulators of MEK5 binding to wildtype MEKK2, primary screen, biochemical, multiplex bead flow cytometry, Alexa488-MEK5. Alexa488-MEK5 binding to MEKK2 WT; actives lie on both sides. 290,000 compounds, 1.1% hits. AID 1531, 2009. Mitogen-activated protein kinase kinase kinase 2 (Homo sapiens), Q9Y2U5. binding response (% of control), % at 10 µM; in the data active means binding response below about 67% or above about 130%; inconclusive means no clear call, values can overlap the other calls; inactive means in between
MEKK2 mut-MEK5 = MEK5 binding signal on mutant MEKK2 PB1, primary screen, biochemical, multiplex bead flow cytometry, Alexa488-MEK5. Alexa488-MEK5 binding to MEKK2 mutant. percent response, % at 10 µM. 290,000 compounds, 0.35% hits; in the data active means percent response above about 24%, passing the limit was not always enough
UBC13 polyUb = UBC13 polyubiquitin chain formation inhibitors, primary screen, biochemical, TR-FRET, uHTS; Ubiquitin-conjugating enzyme E2 N (Homo sapiens), P61088; 330,000 compounds, 0.47% hits; inhibition, % at 20 µM; in the data active means inhibition above about 45%, passing the limit was not always enough; inconclusive means no clear call, values can overlap the other calls
Apaf1 inhib = inhibitors of human Apaf-1 apoptosome, primary screen, biochemical, DEVD-Rh110 fluorescence, uHTS | Apoptotic protease-activating factor 1 (Homo sapiens), O14727 | reconstituted apoptosome caspase-3 activity | inhibition, % at 20 µM | 330,000 compounds, 0.71% hits | AID 489030, 2010; active means inhibition of at least 40% at 20 µM;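 further: plate controls were DMSO wells for no effect and DEVD-CHO caspase inhibitor wells for full effect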
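System – cell-free apoptosome with Apaf-1, procaspase-3 and caspase-9 · Buffer or medium – pH 7.5 Hepes buffer with CHAPS, BSA, DTT · Also added – cytochrome c with DEVD-Rh110 · Times – 30 min compound preincubation, 50 min activation, room temperature · Technique – Rh110 fluorescence intensity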
MEKK3 PB1 HTS = modulators of MEKK3-MEK5 PB1 binding, primary screen, biochemical, wildtype MEKK3, multiplex bead flow cytometry, Alexa488-MEK5 | bead-based flow cytometry, Alexa488-MEK5 binding to MEKK3; actives lie on both sides; 0 = blocked by unlabeled MEK5, 100 = vehicle | binding response (% of control), % at 10 µM | Mitogen-activated protein kinase kinase kinase 3 (Homo sapiens), Q99759 | AID 1529, 2009 | 290,000 compounds, 1.4% hits;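 active means binding response more than 3 SD above or below the average of its plate-row segment, actives on both sides; inconclusive means wells at one plate position flagged as instrument error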;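 further: Alexa488 bead fluorescence after subtracting the streptavidin-only scavenger bead signal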
Target sequence (Q99759 whole entry, looked up): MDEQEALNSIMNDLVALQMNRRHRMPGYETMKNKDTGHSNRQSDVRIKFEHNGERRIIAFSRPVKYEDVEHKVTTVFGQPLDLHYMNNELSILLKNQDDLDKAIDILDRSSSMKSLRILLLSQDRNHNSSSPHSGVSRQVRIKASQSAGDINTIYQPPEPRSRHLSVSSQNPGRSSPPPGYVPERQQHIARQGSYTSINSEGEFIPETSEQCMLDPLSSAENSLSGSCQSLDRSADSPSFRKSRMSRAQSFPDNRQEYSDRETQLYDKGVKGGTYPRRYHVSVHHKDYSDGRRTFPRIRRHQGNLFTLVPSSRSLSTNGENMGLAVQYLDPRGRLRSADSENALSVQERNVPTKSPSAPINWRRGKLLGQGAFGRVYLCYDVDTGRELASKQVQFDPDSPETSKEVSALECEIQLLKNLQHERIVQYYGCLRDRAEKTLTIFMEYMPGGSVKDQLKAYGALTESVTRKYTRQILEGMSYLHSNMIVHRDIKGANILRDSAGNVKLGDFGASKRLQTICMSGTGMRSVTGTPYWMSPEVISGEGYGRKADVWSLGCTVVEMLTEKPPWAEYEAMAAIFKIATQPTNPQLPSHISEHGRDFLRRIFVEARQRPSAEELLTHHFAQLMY
UCH37 inh = inhibitors of human UCH37 deubiquitinase, primary screen, biochemical, Ub-AMC cleavage, fluorescence; Ubiquitin carboxyl-terminal hydrolase isozyme L5 (Homo sapiens), Q9Y5K5; purified proteasome/UCH37; inhibition, % (no concentration beside the values); 330,000 compounds, 0.33% hits; AID 588478, 2011;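 active means mean inhibition over replicate wells above about 20%, limit read from the data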;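 further: 0% = compound-free wells with enzyme and 100% = wells lacking proteasome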
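Material: Human UCH37 enzyme supplied as purified proteasome complex | Schedule: 30 min compound-proteasome preincubation then 25 min substrate reaction, room temperature | Detection: AMC fluorescence from Ub-AMC cleavage, excitation 355 nm, emission 460 nm | Benchmarks: Wells without proteasome as full block, compound-free enzyme plus substrate as uninhibited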
Active calls of the source: *; i = inactive; ? = inconclusive; nt = not tested or not shown; + = active, no number; [ ] = another dose, or the depositor's remark.

SMILES	MEKK2 WT-MEK5	MEKK2 mut-MEK5	UBC13 polyUb	Apaf1 inhib	MEKK3 PB1 HTS	UCH37 inh
Cc1nnc(Sc2cc(NCCCO)c([N+](=O)[O-])c3nonc23)s1	62	-11	nt	nt	52	13
CCN(CC)CCNC(=O)c1ccc(NC(=O)/C=C/c2ccc3ccccc3n2)cc1	0.0*	11	14	21	87	7
COc1ccccc1C1CC(c2ccco2)=NN1S(C)(=O)=O (centres undefined)	29*	17	7	-9	97	1
Fc1ccc(NC(=S)Nc2cccnc2)cc1Cl	79	-8	-2	8	82	3
CN(C)/C=C1\N=C(c2ccccc2)OC1=O	93	-5	-3	-14	101	20*
O=C(NN=Cc1ccncc1)c1ccccc1	nt	nt	nt	nt	nt	31*
COC(=O)c1c(C(=O)OC)c2cccc3cc(-c4ccccc4)c4ccc1c4n32	105	5	-112	65*	102	-1
CCC(C(=O)O)N1C(=O)/C(=C/c2cccn2C)SC1=S (centres undefined)	99	-2	nt	nt	99	23*
C/C(=N/Nc1ncc(Br)cn1)c1ccc(Br)cc1	-2.0*	-3	-6	-1	103	nt
N#Cc1c2c(c(-n3cnc4ccccc43)n3c1nc1ccccc13)CCC2	85	-13	0	45*	73	-7
O=CN1CCCN(Cc2nc(-c3cccc(Cl)c3)no2)CC1	103	1	2	-3	101	30*
CCCCC[n+]1ccn(-c2nc3ccccc3nc2[N-]S(=O)(=O)c2ccc(C)cc2)c1	103	4	7	5	107	-47
C#CCOCCOCCOCCNc1nc(N2CCN(C(=O)[C@H]([C@@H](C)CC)n3cc(CCCN=C(N)N)nn3)CC2)nc(N2CCN(C(=O)[C@H](CCCCN)n3cc(CCC(=O)O)nn3)CC2)n1	96	-4	9	13	105	4
COc1cc(C2Nc3cccc4cccc(c34)N2)cc(OC)c1OC(C)=O	nt	nt	-57	41*	nt	2
COc1ccc(-n2c(SCC(=O)N3CCOCC3)nc(O)c(Cc3ccccc3)c2=O)cc1	94	-3	-10	4	96	30*
CC(=O)Oc1ccc2oc(/C=C/N(C)C)c([N+](=O)[O-])c2c1	102	7	i	4	102	22*
O=C(Cn1nc(Cc2ccncc2)c2ccccc2c1=O)N1CCc2ccccc2C1	nt	nt	-2	37	nt	20*
O=C(Cn1cccc1C(=O)c1ccccc1)NCCCN1CCOCC1	94	-5	-3	1	95	6
CCOC(=O)c1ccc2c(c1)n(CC)c(/C=C/N(C)c1ccccc1)[n+]2CC	101	-1	6	-11	98	24*
CCCS(=O)(=O)c1nc(S(=O)(=O)c2ccc(C)cc2)c(N2CCOCC2)s1	102	5	3	9	101	2
O=C(CC1C(=O)NCCN1CCCc1ccccc1)NCCc1ccccc1F (centres undefined)	134*	28*	10	27	103	-7
Cn1nnc2sc3c(c2c1=O)CCCC3	97	1	1	1	101	5
COc1ccc(NS(=O)(=O)c2cn(C)cn2)cc1Cl	104	-3	-1	-14	101	5
O=C(CNc1cc(S(=O)(=O)N2CCCC2)ccc1OCC(F)(F)F)Nc1cc(Cl)cc(Cl)c1	108	3	-6	-11	104	3
Cc1cc(=O)oc2cc(OCC(=O)NC3CC(C)(C)NC(C)(C)C3)ccc12	74	-12	3	-3	78*[inhibitor]	-11
SMILES	MEKK2 WT-MEK5	MEKK2 mut-MEK5	UBC13 polyUb	Apaf1 inhib	MEKK3 PB1 HTS	UCH37 inh
Cc1ccc(COC(=O)c2ccc3c(c2)C(=O)N(CCCN2CCOCC2)C3=O)cc1	78	-49	11	6	78	7
CC1=NN(c2ccccc2)C(=O)/C1=C/c1ccc(-c2ccc(C)c(C(=O)O)c2)o1	nt	nt	-71	68*	nt	nt
Cn1c(=O)c2[nH]c(N=NN3CCCCC3)nc2n(C)c1=O	nt	nt	nt	nt	nt	22*
O=C(OCC(=O)N(c1ccccc1)C1CCCCC1)c1ccc(CO)cc1	nt	nt	-6	3	nt	-2
CCOC(=O)c1ccc(NC(=S)Nc2ccc(C)cc2)cc1	98	1	0	3	104	5
Oc1ccccc1-c1nnc(COc2ccc(Cl)cc2Cl)o1	93	0	15	0	96	-2
COc1ccc(S(=O)(=O)NCCN2CCOCC2)cc1[N+](=O)[O-]	-11*[inhibitor]	-32	-1	2	0.0*[inhibitor]	0
COc1cccc(CN2CCC(n3nccc3NC(=O)CCOc3ccccc3)CC2)c1O	115	7	-11	1	105	1
O=[N+]([O-])c1ccc(N2CCN(Cc3ccc([N+](=O)[O-])o3)CC2)cc1	109	6	-20	2	101	8
O=C1c2ccccc2C(=O)N1CCSc1nc2ccccc2c(=O)n1CCCN1CCOCC1	86	-11	6	-5	92	3
COCC(=O)NCc1ccc2c(c1)cc(C)n2C	92	-1	-47	8	92	3
O=C(Nc1ccc2c(c1)OCO2)[C@@H]1[C@@H]2C(=O)N(C3CCCCC3)C(=O)[C@@H]2C2c3ccccc3C=CN21 (some centres undefined)	100	7	-5	42*	100	nt
CC(C)C(=O)NC(NC(=O)C(C)C)c1ccc([N+](=O)[O-])cc1	-1.0*	3	-1	-5	100	1
CCN(CC)CCN(C(=O)c1ccc(S(=O)(=O)N(CC)c2ccccc2)cc1)c1nc2c(OC)ccc(OC)c2s1	157*	28*	19	-7	106	3
CC(=O)c1ccc(NC(=O)c2ccc3nc(-c4ccco4)c(-c4ccco4)nc3c2)cc1	90	1	28	52*	98	-20
CN1CCN(S(=O)(=O)c2ccc(NC(=O)Nc3cccc(Cl)c3)cc2)CC1	122	11	11	10	99	2
CC(=O)c1ccc(NC(=O)C(C)N2CCN(C/C=C/c3ccccc3)CC2)cc1 (centres undefined)	120	+	3	9	191*	2
Cc1ccc(SCc2cc(-c3ccc(Cl)cc3)no2)cc1	nt	nt	3	78*	nt	1
